From ChEMBL document CHEMBL1154561, “Bioactive compounds from Combretum erythrophyllum” (J Nat Prod, 2000)
Values after ≈ are worked out from the molar mass of the structure shown.

Tests used:
[1] = tested on: Saccharomyces cerevisiae; assay: Inhibition of pRAD52 recombination repair gene/topoisomerase 1 deficient Saccharomyces cerevisiae RS321N carrying pRAD52 in galactose medium by microtiter plate assay; type: functional, organism-based
Summary of the method: (§1)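 Yeast in minimal medium with galactose or glucose at 2% final. Samples are dissolved in 10% DMSO at 10× final concentration and added 1:10 to the cell suspension in triplicate, with 10% DMSO wells as controls. Plates are incubated at 30 °C in high humidity for 48-72 h and read when control growth reaches OD 0.15-0.25. Inhibition = 1 − (ODtest − ODblank)/(ODplate median − ODblank); IC50 in µg/mL.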

[2] = tested on: Saccharomyces cerevisiae; assay: Inhibition of Saccharomyces cerevisiae RS321NYCp50 in galactose medium by microtiter plate assay; type: functional, organism-based; summary of the method: as §1
[3] = tested on: HeLa; assay: Cytotoxicity against human HeLa cells by XTT assay; type: functional, cell-based
[4] = tested on: Saccharomyces cerevisiae; assay: Inhibition of pRAD52 recombination repair gene/topoisomerase 1 deficient Saccharomyces cerevisiae RS321N carrying pRAD52 in glucose medium by microtiter plate assay; type: functional, organism-based; summary of the method: as §1
[5] = tested on: A549; assay: Cytotoxicity against human A549 cells by XTT assay; type: functional, cell-based
[6] = tested on: Saccharomyces cerevisiae; assay: Inhibition of Saccharomyces cerevisiae RS188 expressing wild type erg6 by agar diffusion assay; type: functional, organism-based
[7] = tested on: Saccharomyces cerevisiae; assay: Inhibition of Saccharomyces cerevisiae RS321 expressing Rad52.erg6.top1 by agar diffusion assay; type: functional
[8] = tested on: Saccharomyces cerevisiae; assay: Inhibition of Saccharomyces cerevisiae RS322 expressing Rad52.erg6 by agar diffusion assay; type: functional

## COc1ccc(/C=C\c2cc(OC)c(OC)c(OC)c2)c(O[C@H]2O[C@@H](CO)[C@H](O)[C@@H](O)[C@@H]2O)c1O
[1]
  IC50: > 100 µg/mL
[2]
  IC50: 13 µg/mL (≈ 26.3 µM)
[3]
  IC50: 1.5 µg/mL (≈ 3.03 µM)
[4]
  IC50: 3 µg/mL
[5]
  IC50: 7 µg/mL (≈ 14.2 µM)

## COc1ccc(CCc2cc(OC)c(OC)c(OC)c2)c(O[C@H]2O[C@@H](CO)[C@H](O)[C@@H](O)[C@@H]2O)c1O
[1]
  IC50: > 100 µg/mL
[6]
  IC12: > 100 µg/mL
[2]
  IC50: 25 µg/mL (≈ 50.4 µM)
[7]
  IC12: > 100 µg/mL
[4]
  IC50: > 100 µg/mL
[8]
  IC12: > 100 µg/mL

## COc1ccc(/C=C\c2cc(OC)c(OC)c(OC)c2)c(O)c1O [COMBRETASTATIN A-1]
[1]
  IC50: 53 µg/mL
[6]
  IC12: 80.1 µg/mL
[2]
  IC50: 1.8 µg/mL (≈ 5.42 µM)
[7]
  IC12: 2.2 µg/mL
[4]
  IC50: 18 µg/mL
[8]
  IC12: 33.5 µg/mL
